Data on three compounds can be found in ChEMBL document CHEMBL2331274, “SAR based design of nicotinamides as a novel class of androgen receptor antagonists for prostate cancer” (J Med Chem, 2013).

Activity calls are given as the source filed them. The rule behind the calls is not given here.

Data set [1] addresses T1, Androgen receptor (Homo sapiens) (UniProt P10275).
T1 sequence (whole entry): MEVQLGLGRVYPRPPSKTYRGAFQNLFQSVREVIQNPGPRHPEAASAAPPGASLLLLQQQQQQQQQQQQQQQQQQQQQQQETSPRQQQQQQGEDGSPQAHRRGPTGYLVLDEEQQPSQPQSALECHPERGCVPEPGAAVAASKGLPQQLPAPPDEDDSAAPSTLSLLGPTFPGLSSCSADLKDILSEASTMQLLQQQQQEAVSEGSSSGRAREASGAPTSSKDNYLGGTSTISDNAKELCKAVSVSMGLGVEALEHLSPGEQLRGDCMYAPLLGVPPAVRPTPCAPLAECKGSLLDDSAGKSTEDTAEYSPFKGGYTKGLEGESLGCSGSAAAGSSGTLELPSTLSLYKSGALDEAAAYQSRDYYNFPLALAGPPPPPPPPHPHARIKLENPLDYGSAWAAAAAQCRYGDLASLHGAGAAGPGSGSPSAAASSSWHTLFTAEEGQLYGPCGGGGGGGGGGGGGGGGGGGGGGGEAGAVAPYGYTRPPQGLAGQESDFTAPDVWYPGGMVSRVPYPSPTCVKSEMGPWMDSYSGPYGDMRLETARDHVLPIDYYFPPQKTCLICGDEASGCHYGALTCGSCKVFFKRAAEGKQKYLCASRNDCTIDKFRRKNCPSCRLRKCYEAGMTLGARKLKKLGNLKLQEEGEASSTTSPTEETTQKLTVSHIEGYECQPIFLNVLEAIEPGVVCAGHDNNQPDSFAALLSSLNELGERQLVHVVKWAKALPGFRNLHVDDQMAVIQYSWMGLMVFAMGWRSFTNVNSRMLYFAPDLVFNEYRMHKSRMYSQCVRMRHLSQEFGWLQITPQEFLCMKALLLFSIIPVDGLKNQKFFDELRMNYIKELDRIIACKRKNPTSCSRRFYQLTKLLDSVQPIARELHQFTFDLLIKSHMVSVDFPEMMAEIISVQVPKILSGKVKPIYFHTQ
Nature of the data set: Inhibition of androgen receptor-mediated SRC2 coactivator recruitment in human PPC1 cells at 10 uM after 1 hr by DAPI staining-based fluorescence microscopic analysis. Type of data set: cell-based. The note with it: PPC-1.

Data set [2] has as its target T1, Androgen receptor (Homo sapiens). Put plainly: Inhibition of androgen receptor-mediated SRC1 coactivator recruitment in human PPC1 cells at 10 uM after 1 hr by DAPI staining-based fluorescence microscopic analysis. Type of data set: cell-based. The settings on record: PPC-1.
The target is the same in data set [3]. Nature of the data set: Inhibition of DHT-induced androgen receptor-mediated GFP-AR protein nuclear translocation in human PPC1 cells at 10 uM after 1 hr by DAPI staining-based fluorescence microscopic analysis. Type of data set: cell-based. The settings on record: PPC-1.
The test system of the next data set is PPC-1. Put plainly: Cytotoxicity against human androgen-independent/AR-negative PPC1 cells after 3 days by MTS/PMS assay. Type of data set: functional, cell-based.
A short description of data set [4]: (§1) Cytotoxicity against human androgen-independent/AR-positive C4-2 cells […] after 4 days by MTS/PMS assay. Type of data set: functional, cell-based. The note with it: LNCaP C4-2, 96 h.
In data set [5] the test system is LNCaP. Nature of the data set: Cytotoxicity against human androgen-dependent LNCAP cells after 6 days by MTS/PMS assay. Type of data set: functional, cell-based. The note with it: 144 h.
Data set [6] deals with LNCaP. Nature of the data set: Cytotoxicity against human androgen-dependent LNCAP cells at 10 uM after 7 days by MTS/PMS assay relative to control. The format is functional. The note with it: for inhibition of growth at 10 µM: 168 h, read-out: GI.
For data set [7], the target named is T2, Androgen receptor (Mus musculus, UniProt P19091).
T2 sequence (P19091 whole entry): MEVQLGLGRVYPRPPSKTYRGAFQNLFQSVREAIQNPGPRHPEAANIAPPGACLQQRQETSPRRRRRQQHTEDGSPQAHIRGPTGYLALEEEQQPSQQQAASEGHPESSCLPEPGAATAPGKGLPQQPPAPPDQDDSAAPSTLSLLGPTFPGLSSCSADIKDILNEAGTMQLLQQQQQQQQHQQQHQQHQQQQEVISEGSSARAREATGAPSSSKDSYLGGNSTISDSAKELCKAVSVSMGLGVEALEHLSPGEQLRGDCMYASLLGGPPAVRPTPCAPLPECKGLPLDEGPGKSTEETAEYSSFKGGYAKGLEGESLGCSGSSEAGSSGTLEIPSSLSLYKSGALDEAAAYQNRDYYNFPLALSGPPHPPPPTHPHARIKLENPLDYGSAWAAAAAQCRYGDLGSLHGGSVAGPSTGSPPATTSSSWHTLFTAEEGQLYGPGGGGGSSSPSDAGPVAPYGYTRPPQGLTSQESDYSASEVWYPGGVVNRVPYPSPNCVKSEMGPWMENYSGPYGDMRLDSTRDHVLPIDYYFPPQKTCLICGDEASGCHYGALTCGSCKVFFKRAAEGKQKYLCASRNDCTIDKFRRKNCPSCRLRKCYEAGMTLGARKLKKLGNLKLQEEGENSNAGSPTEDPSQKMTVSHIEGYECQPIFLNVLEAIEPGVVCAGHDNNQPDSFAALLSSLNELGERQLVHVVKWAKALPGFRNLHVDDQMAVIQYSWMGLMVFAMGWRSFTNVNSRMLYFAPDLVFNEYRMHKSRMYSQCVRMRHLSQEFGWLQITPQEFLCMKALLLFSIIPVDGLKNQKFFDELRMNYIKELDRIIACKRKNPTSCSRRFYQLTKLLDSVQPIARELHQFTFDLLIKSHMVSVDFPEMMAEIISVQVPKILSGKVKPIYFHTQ
Put plainly: Displacement of [3H] ]5alpha-DHT from mouse androgen receptor expressed in monkey COS7 cells after 2 hrs by scintillation counting analysis. The format is cell-based, COS-7. (In general: Displacement assays read how much labelled ligand stays bound in the presence of the test substance.)

The subject of the next data set is MEF. Nature of the data set: Cytotoxicity against mouse MEF cells at 10 uM after 4 days by MTS/PMS assay. Type of data set: cell-based. The settings on record: 96 h.
Data set [8] concerns the target T3, Androgen receptor (Mus musculus) (UniProt P19091).
T3 sequence (whole entry): T2 sequence (P19091 whole entry)
Put plainly: Antagonist activity against mouse androgen receptor assessed as reduction of 10 nM DHT-induced transcriptional activity at 10 uM after 24 hrs by cell-based luciferase reporter gene assay relative to control. The procedure, abridged: (§2)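 Transcriptional activity is expressed as a percentage after 10 μM compound, given alone for agonist mode or with 10 nM DHT for antagonist mode. Data are from triplicate experiments.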
(In general: A reporter such as luciferase makes a cellular process visible.)

Data set [9] concerns the target T3, Androgen receptor (Mus musculus). Put plainly: Agonist activity at mouse androgen receptor at 10 uM after 24 hrs by cell-based luciferase reporter gene assay relative to control. The method in brief: as §2
In data set [10] the target is T2, Androgen receptor. Put plainly: Antagonist activity at mouse androgen receptor assessed as inhibition of transactivation after 24 hrs by cell-based luciferase reporter gene assay.
In a further data set the test system is LNCaP C4-2. The description is as §1. The format is functional, cell-based.

By inhibition is commonly meant the relative decrease from the control value, in per cent. As usually defined, the IC50 is the concentration needed to halve the response being measured. The term Ki denotes the dissociation constant of the complex between target and ligand, obtained from inhibition or displacement.

On to `CCOc1ccc2c(c1)CCN(c1ccc(C(=O)Nc3cccc(C)n3)cn1)C2`, for which the inhibition entry in [1], in data set [2] and in data set [3] was “Active” each time. The outcome in the data set with PPC-1 was inactive. The IC50 in data set [4] was 11.8 µM; in the data set with LNCaP [5] it was 1.47 µM; at Androgen receptor [10] it was 0.46 µM. Further, the inhibition of growth at 10 µM with LNCaP [6] came out at 80%. The Ki at Androgen receptor [7] was greater than 50 µM. In addition, the Activity result was “Non-toxic” in the data set on MEF and 3.9% in data set [9]. The inhibition in data set [8] was 95.1%.

As for `Cc1cccc(NC(=O)c2ccc(N3CCc4ccccc4C3)nc2)n1`, the inhibition entry in data set [1] and in [2] was “Active” in each case. For the same compound, the outcome with PPC-1 was inactive. Also, the “growth inhibition (GI)” value with LNCaP C4-2 and in the data set with LNCaP [6] was “Active” each time. At Androgen receptor [7], this compound returned an inhibitory constant (Ki) of 1.46 µM. In data set [8], the inhibition stood at 89.9%. Moreover, in data set [9], the Activity turned out to be 3%. In addition, the concentration for half-maximal inhibition (IC50) on Androgen receptor [10] was 4.45 µM.

In the case of `COc1ccc2c(c1OC)CCN(c1ccc(C(=O)Nc3cccc(C)n3)cn1)C2`, the inhibition entry in data set [1], in data set [2] and in data set [3] was “Active” each time. The outcome in the data set on PPC-1 was inactive. In addition, the figures for the IC50 (in data set [4]; in the data set with LNCaP [5]; at Androgen receptor [10]) were 2.5 µM, 0.68 µM and 0.99 µM, respectively. For the same compound, in the data set on LNCaP [6], the inhibition of growth at 10 µM worked out at 90%. Moreover, at Androgen receptor [7], the Ki stood at 25.6 µM. In addition, the values for the Activity entry (in the data set with MEF; in [9]) were “Non-toxic” and 4.7%, respectively. Further, the inhibition in [8] turned out to be 95.6%.
